# The array DNA melting data of Ke et al. (doi:10.1101/2024.01.08.574731)
# Columns and labels:
# [1] = melting temperature; fluorescence melt of hairpins on a sequencing array, two-state fit, raised by 9.35 °C to match UV melts; settings: sodium 0.088 M
# How it was run: (§1)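 Melting temperature and folding enthalpy were derived from bootstrapped two-state fits. The fitted temperatures were raised by 9.35 °C to agree with UV melts, and four replicates were combined by inverse variance. The underlying data were Cy3 fluorescence images of library hairpins, with annealed Cy3 and quencher oligos, on a sequenced MiSeq flow cell in 50 mM Na-HEPES pH 8.0, 25 mM NaCl, taken in 2.5 °C steps up to 60 °C, normalised to pre-quench Cy3 and to control constructs.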
# [2] = folding enthalpy; higher = less favourable; fluorescence melt of hairpins on a sequencing array, two-state fit; settings: sodium 0.088 M
# How it was run: as §1
Sequence,Tm [1],folding enthalpy [2]
GATCGGTCTTCCGATC ((((((....)))))),58.9 °C,-37.2 kcal/mol
GCGTATCCGAAAGGACGC (((..(((....)))))),50.2 °C,-27.1 kcal/mol
GGCTCCCGAAAGGGTGCC (((.(((....))).))),67.6 °C,-40 kcal/mol
GCAGAGTCGAAAGACTGC (((..(((....)))))),48.7 °C,-16.7 kcal/mol
CGTTCGGAAACGAGCACG ((((((....)))..))),30.7 °C,-13.2 kcal/mol
AGAACCAGAAATGGTTCT (((((((....))))))),55.2 °C,-31.4 kcal/mol
GCCTACGAAAGTACAGGC ((((((....)))..))),47.7 °C,-30.7 kcal/mol
GGCCTCACGAAAGTGGCC (((..(((....)))))),53.7 °C,-21.9 kcal/mol
GGTTTAGGAAACTAAACC (((((((....))))))),54.2 °C,-54.6 kcal/mol
GATCTCGCACGAGATC ((((((....)))))),61 °C,-44.6 kcal/mol
GATCTAGTCGTAGATC ((((((....)))))),44.3 °C,-27.9 kcal/mol
GATCGGTTTGCCGATC ((((((....)))))),61.6 °C,-47.9 kcal/mol
GACTCTGGAAACAGGGTC (((.(((....))).))),49.4 °C,-30.7 kcal/mol
GTCAAGGGAAACCTCGAC (((.(((....))).))),37.5 °C,-19.1 kcal/mol
GTACGGGGAAACCTGTGC (.((.((....)).)).),37.3 °C,-25.8 kcal/mol
GACCTTCCGAAAGGAGTC (((..(((....)))))),26.4 °C,-11.8 kcal/mol
GCGCTTGGAAACGAGCGC (((((.(....).))))),63.8 °C,-52.1 kcal/mol
GATCGTGGCTACGATC ((((((....)))))),59 °C,-39.3 kcal/mol
GTTCCAGGAAACTGGAAC (((((((....))))))),60.4 °C,-42.2 kcal/mol
GAACACGAAAGTGAGTTC ((((((....)))..))),35.7 °C,-16.4 kcal/mol
GCCCGCGAAAGCGCTGGC ((((((....)))..))),58.5 °C,-16.5 kcal/mol
GTAGCAGGAAACTGCTGC (.(((((....))))).),55.5 °C,-26.2 kcal/mol
GTTCGAGGAAACTCGAAC (((((((....))))))),65 °C,-42.3 kcal/mol

Sequence,Tm [1],folding enthalpy [2]
GGGCATTCGAAAGAACCC (((..(((....)))))),29.5 °C,-14.2 kcal/mol
GATGATGCGAAAGCAATC (((..(((....)))))),37.6 °C,-13.7 kcal/mol
GGGATCGCGAAAGCGCCC (((..(((....)))))),40.6 °C,-13.8 kcal/mol
GAGAGCGAAAGCTCCTC ((((((....))).))),49 °C,-10.3 kcal/mol
GCGTTGGCGAAAGCCCGC (((..(((....)))))),57.3 °C,-18.8 kcal/mol
CGATCGGAAACGATATCG ((((((....)))..))),35.5 °C,-18.4 kcal/mol
GATACGGGAAACCGTACC (.(((((....))))).),32.1 °C,-15.7 kcal/mol
GTAAGTGGAAACACTTGC (.(((((....))))).),45 °C,-26.7 kcal/mol
GATCACTCTGGTGATC ((((((....)))))),58.8 °C,-39.8 kcal/mol
GTAACAGGAAACTGCTAC (((.(((....))).))),32 °C,-29.1 kcal/mol
GCCGCGCGAAAGCTGGGC (((..((....))..))),56.3 °C,-20 kcal/mol
GATCGAATTGTCGATC ((((((....)))))),50 °C,-41.9 kcal/mol
GATCTCCCACGAGATC ((((((....)))))),50.5 °C,-40.3 kcal/mol
GCCGTCGAAAGACTGGC ((((((....))).))),56.4 °C,-33.4 kcal/mol
GATCATAACTATGATC ((((((....)))))),48 °C,-35.8 kcal/mol
CGCATCGGAAACGAGGCG (((.(((....))).))),61.4 °C,-44.1 kcal/mol
GTTTCGGGAAACCGAGAC ((.((((....)))).)),47.3 °C,-21.4 kcal/mol
GATCTCTATTGAGATC ((((((....)))))),53 °C,-39.1 kcal/mol
GCCCAGGGAAACTTGGGC (((((.(....).))))),56.5 °C,-36.8 kcal/mol
GAGTGAGAAATCACTC ((((((....)))))),53.7 °C,-34.3 kcal/mol
GATCGTTGCGACGATC ((((((....)))))),60.7 °C,-41.2 kcal/mol
CGCATTCGGAAACGAGCG (((..(((....)))))),36.9 °C,-25.9 kcal/mol
GATCTATCACTAGATC ((((((....)))))),38.6 °C,-31.9 kcal/mol

Sequence,Tm [1],folding enthalpy [2]
GCGCCCGAAAGGGTCCGC ((((((....)))..))),56.2 °C,-14.8 kcal/mol
GCCGTAGGAAACTGCGGC ((((.((....)).)))),61.6 °C,-37.3 kcal/mol
GATCAAGTAGTTGATC ((((((....)))))),46.7 °C,-31.6 kcal/mol
GGCAGAGGAAACTCTGCC (((((((....))))))),67.6 °C,-40.2 kcal/mol
GCTTGGCGAAAGCTACGC ((.(.((....)).).)),43.3 °C,-14.8 kcal/mol
GGTGAGCGAAAGCTAACC (((.(((....))).))),55.5 °C,-33.3 kcal/mol
GGAAGTCGAAAGACTCC (((.(((....)))))),53 °C,-17.9 kcal/mol
GTGCCAGGAAACTAGCAC ((((.((....)).)))),43.2 °C,-28.2 kcal/mol
GATGTAGGAAACCACATC (((((.(....).))))),37.6 °C,-34.1 kcal/mol
GCAGAACGAAAGTTTTGC (((.(((....))).))),52.1 °C,-40.9 kcal/mol
GATGCCGAAAGGCACATC ((((((....)))..))),33.3 °C,-8.64 kcal/mol
GGCCCCGAAAGGGATGCC ((((((....)))..))),56.8 °C,-22.2 kcal/mol
GATCTAGATCTAGATC ((((((....)))))),47.5 °C,-37.3 kcal/mol
GATCGCCTGTGCGATC ((((((....)))))),66.8 °C,-36.7 kcal/mol
GAGAATCCGAAAGGACTC (((..(((....)))))),27.7 °C,-16 kcal/mol
GTACAAGAAATTGTAC ((((((....)))))),45 °C,-32.5 kcal/mol
CGGTCGGAAACGACTCCG ((((((....)))..))),33.9 °C,-13.3 kcal/mol
GTGCGCGAAAGCGCCCAC ((((((....)))..))),43.3 °C,-6.88 kcal/mol
GATCACTTGAGTGATC ((((((....)))))),56.1 °C,-42.4 kcal/mol
GCTTGCGAAAGCACCAGC ((((((....)))..))),34.8 °C,-8.92 kcal/mol
GATCAGGTCCCTGATC ((((((....)))))),54.6 °C,-39 kcal/mol
GCGGAAGGAAACCTCCGC (((((.(....).))))),54.1 °C,-33.2 kcal/mol
CGCCCTCGGAAACGAGCG (((..(((....)))))),34.5 °C,-12.2 kcal/mol

Sequence,Tm [1],folding enthalpy [2]
GGTGCCGAAAGGCTCACC ((((((....)))..))),46.3 °C,-11.6 kcal/mol
GTCACCGAAAGGTAGGAC ((((((....)))..))),37.4 °C,-17.2 kcal/mol
GGCAACGGAAACGTTACC ((.((((....)))).)),45.1 °C,-29.8 kcal/mol
GATCGTGCGCACGATC ((((((....)))))),64.6 °C,-51.2 kcal/mol
GGGTTGCCGAAAGGCCCC (((..(((....)))))),48.4 °C,-14.5 kcal/mol
GCCCAGCGAAAGCGAGGC (((..((....))..))),62.7 °C,-20.6 kcal/mol
GAGTAGCGAAAGCTTCTC (((.(((....))).))),47.2 °C,-26.4 kcal/mol
GTTTACGGAAACGCAAAC ((((.((....)).)))),37.3 °C,-27.7 kcal/mol
GCTGTGCGAAAGCTCGGC ((.(.((....)).).)),56 °C,-24.6 kcal/mol
GCCGCCGAAAGGCTAGGC ((((((....)))..))),60.5 °C,-27.9 kcal/mol
GTGCTGGGAAACCAGTAC ((.((((....)))).)),51.7 °C,-39.6 kcal/mol
GTACACGAAAGTGACTAC ((((((....)))..))),37.2 °C,-15.4 kcal/mol
GATGTTGGAAACAACACC (.(((((....))))).),34.8 °C,-15.6 kcal/mol
GCAGATCGAAAGATATGC (((.(((....))).))),54.7 °C,-36.7 kcal/mol
CGTTACGGAAACGTGACG (((.(((....))).))),51.5 °C,-52.2 kcal/mol
GCCACGCGAAAGCATAGC ((.(.((....)).).)),26.7 °C,-9.06 kcal/mol
GATCCCAACCGGGATC ((((((....)))))),63.4 °C,-35.1 kcal/mol
GCGTTTGTACGC ((((....)))),54.9 °C,-25.4 kcal/mol
GGATATGGAAACATGTCC (((.(((....))).))),45.3 °C,-30.4 kcal/mol
GGGTTTGGAAACGAATCC ((.((.(....).)).)),34.6 °C,-25.1 kcal/mol
AGAATGAAAATTCT (((((....))))),25.9 °C,-10.8 kcal/mol
GAAATCGGAAACGATCTC ((.((((....)))).)),29.3 °C,-17.4 kcal/mol
GTCGATGGAAACACCGAC ((((.((....)).)))),47.2 °C,-38 kcal/mol
